This note sets out measurements from ChEMBL document CHEMBL4177709, “Design, synthesis and evaluation against Mycobacterium tuberculosis of azole piperazine derivatives as dicyclotyrosine (cYY) mimics” (Bioorg Med Chem, 2018).

Each structure is given as a SMILES string. Values after ≈ are worked out from the molar mass of the structure shown. Active and inactive are the calls of the source. The rule behind the calls is not given here.

Assay [1] deals with Mycobacterium tuberculosis. Briefly: Antibacterial activity against Mycobacterium tuberculosis H37Rv after 7 days by resazurin microtiter assay. The format is functional. To be noted: 168 h. In a few lines:
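M. tuberculosis H37Rv grown at 37 °C in 7H9 with 10% OADC to mid-log (OD600 0.4-0.6), adjusted to McFarland no.1 and diluted 1:20. Compounds from DMSO stocks serially diluted in 7H9/OADC to final 0.39-100 µg/mL; rifampicin 0.004-1 µg/mL as control. After 7 days at 37 °C, 0.01% resazurin added; fluorescence (530/590 nm) read 24 h later.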
Background: Alamar Blue is a resazurin reagent that responds to reducing activity.

A short description of assay [2]: Binding affinity to Mycobacterium tuberculosis CYP121A1 by UV-visible spectrophotometric titration method. The gist of the method:
(§1)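 Purified CYP121A1 (3-4 μM) titrated at 28 °C in 100 mM KPi, 200 mM KCl, 0.004% Triton X-100, pH 7.85, with small aliquots of ligand from DMSO stocks. UV-visible spectra recorded 250-800 nm. Difference spectra give peak-minus-trough absorbance change, plotted against [ligand]. Kd obtained by hyperbolic or Hill fit, averaged over triplicate titrations.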

Assay [3] has as its system Mycobacterium tuberculosis. Briefly: Binding affinity to Mycobacterium tuberculosis CYP121A1 assessed as red shift in heme soret peak up to 500 uM by UV-visible spectrophotometric titration method. In a few lines: as §1
Assay [4] concerns Mycobacterium tuberculosis. The assay can be described thus: Binding affinity to Mycobacterium tuberculosis CYP121A1 assessed as blue shift in heme soret peak up to 1750 uM by UV-visible spectrophotometric titration method. The gist of the method:
as §1

For assay [5], the system named is Mycobacterium tuberculosis. Briefly: Binding affinity to Mycobacterium tuberculosis CYP121A1 assessed as red shift in heme soret peak up to 300 uM by UV-visible spectrophotometric titration method. The gist of the method:
as §1

The test system of assay [6] is Mycobacterium tuberculosis. The assay can be described thus: Binding affinity to Mycobacterium tuberculosis CYP121A1 assessed as red shift in heme soret peak up to 250 uM by UV-visible spectrophotometric titration method. In a few lines:
as §1

What is called MIC90 is an inhibitory concentration at the 90% level, which refers to growth in some studies and to a panel of isolates in others. Lower therefore signals greater potency. Broadly, the Kd is a measure of binding affinity in units of concentration. A high value points to lower affinity. Regarding `COc1cc(CN2CCN(Cc3cc(OC)cc(OC)c3)C(Cn3ccnc3)C2)cc(OC)c1` (stereo not given), in assay [1], the MIC90 was 12.5 µg/mL (≈ 26.8 µM). In assay [2], this compound yielded a Kd of 1440 µM.
Turning to `COc1ccc(CN2CCN(CCCn3ccnc3)CC2=O)cc1`, in assay [1], the MIC90 was over 100 µg/mL. Further, in assay [3], the outcome was Active. Also, in assay [2], the Kd is 309 µM.
`O=C(Cn1cncn1)N1CCN(Cc2ccc(Cl)cc2Cl)CC1` had an MIC90 in assay [1] of over 100 µg/mL. For the same compound, the result in assay [4] was Active. Besides, in assay [2], the Kd came out at 417 µM.
`c1ccc(CN2CCN(Cc3ccccc3)C(Cn3ccnc3)C2)cc1` (stereo not given) yielded an MIC90 in assay [1] of 50 µg/mL (≈ 144 µM).
In assay [1], `COc1ccc(CN2CCN(Cc3ccc(OC)cc3)C(Cn3cncn3)C2)cc1` (stereo not given) gave an MIC90 of 100 µg/mL (≈ 245 µM). The same compound came in with an equilibrium dissociation constant (Kd) in assay [2] of 1300 µM.
In assay [1], `c1ccc(CN2CCN(Cc3ccccc3)C(Cn3cncn3)C2)cc1` (stereo not given) yielded an MIC90 of over 100 µg/mL. Further, the Kd in assay [2] came out at 1830 µM.
With `O=C1CN(CCCn2ccnc2)CCN1Cc1ccc(F)cc1`, the result in assay [5] was Active. Moreover, the MIC90 in assay [1] is over 100 µg/mL. The affinity in assay [2], expressed as Kd, was 226 µM.
In the case of `O=C(Cn1ccnc1)N1CCN(Cc2ccc(F)cc2)CC1`, in assay [1], the MIC90 was over 100 µg/mL. This compound also registered a Kd in assay [2] of 1140 µM.
The matching figures for `O=C1CN(CCCn2ccnc2)CCN1Cc1ccc(Cl)cc1Cl`: 100 µg/mL (≈ 272 µM) and 967 µM.
In the case of `O=C1CN(CCCn2ccnc2)CCN1Cc1ccc(Cl)cc1`, the MIC90 in assay [1] was over 100 µg/mL. Also, the result in assay [6] was Active. Further, the Kd in assay [2] was 81.3 µM.
Take `O=C(Cn1cncn1)N1CCN(Cc2ccc(F)cc2)CC1`: in assay [1], the MIC90 is over 100 µg/mL. This compound also displayed a Kd in assay [2] of 960 µM.
